Assay results: publication PMC4532310 (Nature, 2015)
“Also recorded” adds a separate entry of the source. Bridges are numbered along the chain shown (N, C = ends). Where no end group is shown, it is not given here.

Key:
[1] = molecular target: T1, ER (ERECTA) ectodomain, ERΔK-GFP (Arabidopsis thaliana, UniProt Q42371); test: QCM direct binding, ERΔK-GFP-functionalized chip; conditions: frequency change, phosphate buffer, 4°C
T1 sequence (Q42371 25-580 limits assumed): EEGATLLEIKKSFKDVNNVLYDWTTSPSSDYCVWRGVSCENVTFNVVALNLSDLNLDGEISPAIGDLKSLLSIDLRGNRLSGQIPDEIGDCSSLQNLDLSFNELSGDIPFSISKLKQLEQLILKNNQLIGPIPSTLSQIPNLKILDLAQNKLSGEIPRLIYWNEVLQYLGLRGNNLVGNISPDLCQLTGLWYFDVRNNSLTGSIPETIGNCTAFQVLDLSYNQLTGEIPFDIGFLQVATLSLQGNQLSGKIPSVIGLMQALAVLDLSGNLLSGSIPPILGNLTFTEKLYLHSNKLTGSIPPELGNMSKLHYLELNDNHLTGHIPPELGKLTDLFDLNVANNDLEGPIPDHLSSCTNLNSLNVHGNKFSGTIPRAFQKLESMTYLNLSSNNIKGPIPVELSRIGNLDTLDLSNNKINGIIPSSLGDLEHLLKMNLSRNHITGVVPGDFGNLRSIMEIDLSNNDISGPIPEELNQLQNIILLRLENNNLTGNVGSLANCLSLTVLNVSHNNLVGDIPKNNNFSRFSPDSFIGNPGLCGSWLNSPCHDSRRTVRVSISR
Procedure, shortened: (§1)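 Purified GFP-fused receptors (ERΔK-GFP, TMM-GFP) or control GFP are obtained from N. benthamiana. They are immobilised on gold QCM chips via anti-GFP antibody. Solutions of HPLC-purified, bioassay-verified bioactive peptide are then introduced, and binding is recorded as frequency change. Each run yields 10-20 points (average, SD). Replicate runs: ER n=4 Stomagen, n=2 MEPF2; TMM n=2 Stomagen, n=3 MEPF2; GFP n=3 Stomagen, n=2 MEPF2.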

[2] = molecular target: T2, TMM (TOO MANY MOUTHS), TMM-GFP (Arabidopsis thaliana, UniProt Q9SSD1); test: QCM direct binding, TMM-GFP-functionalized chip; conditions: frequency change, phosphate buffer, 4°C
T2 sequence (Q9SSD1 24-496): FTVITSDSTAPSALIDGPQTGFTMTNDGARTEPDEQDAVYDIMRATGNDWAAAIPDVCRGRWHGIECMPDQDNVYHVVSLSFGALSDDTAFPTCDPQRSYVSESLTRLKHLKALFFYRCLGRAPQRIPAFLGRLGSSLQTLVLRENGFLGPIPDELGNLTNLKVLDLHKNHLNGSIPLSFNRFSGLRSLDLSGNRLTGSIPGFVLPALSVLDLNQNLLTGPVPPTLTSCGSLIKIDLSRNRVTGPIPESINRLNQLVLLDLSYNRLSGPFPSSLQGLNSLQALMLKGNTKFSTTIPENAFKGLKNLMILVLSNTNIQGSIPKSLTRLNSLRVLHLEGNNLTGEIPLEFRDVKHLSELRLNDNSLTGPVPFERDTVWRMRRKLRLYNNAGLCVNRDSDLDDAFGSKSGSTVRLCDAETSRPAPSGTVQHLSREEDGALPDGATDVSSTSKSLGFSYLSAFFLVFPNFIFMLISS
Procedure, shortened: as §1

[3] = system: GFP; test: QCM direct binding, control GFP chip; conditions: frequency change, phosphate buffer, 4°C, Stomagen n=3, MEPF2 n=2
Procedure, shortened: as §1

[4] = system: MPK3 and MPK6; test: MAPK phosphorylation assay in Arabidopsis seedlings; format: in vivo; conditions: MEPF2 2.5 μM, Arabidopsis wild-type seedlings; anti-phosphoERK immunoblot
Procedure, shortened: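 Peptide (MEPF2) is applied to wild-type Arabidopsis seedlings and sampled over a time course. Heat-denatured peptide serves as a control. Extracts are immunoblotted with anti-phosphoERK antibody to detect phosphorylated MPK6 and MPK3, and Coomassie-stained total protein is shown. Four and two biological replicates are run for the two blot series.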

[5] = molecular target: T3, ER ectodomain (ERΔK-GFP) (Arabidopsis thaliana, UniProt Q42371); test: Ligand competition assay, Stomagen vs MEPF2-MYC-HIS for binding to ER
T3 sequence (Q42371 25-580 limits assumed): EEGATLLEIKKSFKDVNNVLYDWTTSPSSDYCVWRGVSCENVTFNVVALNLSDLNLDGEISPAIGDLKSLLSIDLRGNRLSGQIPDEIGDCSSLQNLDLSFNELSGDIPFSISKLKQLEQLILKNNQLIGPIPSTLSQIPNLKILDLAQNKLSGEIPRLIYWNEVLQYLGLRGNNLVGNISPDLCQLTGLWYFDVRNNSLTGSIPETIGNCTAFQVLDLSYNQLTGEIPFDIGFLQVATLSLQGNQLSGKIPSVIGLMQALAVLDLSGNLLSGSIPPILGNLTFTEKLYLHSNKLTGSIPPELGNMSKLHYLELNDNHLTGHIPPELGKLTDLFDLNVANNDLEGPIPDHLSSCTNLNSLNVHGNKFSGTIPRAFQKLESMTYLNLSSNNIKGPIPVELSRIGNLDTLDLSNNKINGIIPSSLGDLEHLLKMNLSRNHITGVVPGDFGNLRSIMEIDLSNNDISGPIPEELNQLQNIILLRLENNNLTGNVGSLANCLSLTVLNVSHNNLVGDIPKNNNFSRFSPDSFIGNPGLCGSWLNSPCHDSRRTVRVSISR
Procedure, shortened: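 ER ectodomain–GFP (ERΔK-GFP) is expressed in N. benthamiana, and microsomal fractions are prepared. Fractions are incubated with 1 μM bioactive MEPF2-MYC-HIS plus Stomagen at 0-23.4 μM, then ER is immunoprecipitated. The co-IP'd tagged MEPF2 is immunoblotted first, and the same blot is re-probed with anti-Stomagen antibody. Blots are quantified from four biological replicates (S.E.M.), and IC50 is derived from this immunoblot-based quantification.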

[6] = system: Arabidopsis wild-type seedlings, abaxial cotyledon epidermis; format: in vivo; conditions: independent batch of Stomagen used in Fig. 3c, five days, n=8 (Peak 1), n=6 (Peak 2)
[7] = system: TMM; test: Co-IP with TMM-GFP; format: binding, Arabidopsis; conditions: N. benthamiana microsomal fraction; 1 μM peptide; anti-GFP IP
[8] = molecular target: ER ectodomain fused to GFP (ERΔK-GFP) (Arabidopsis); test: co-IP

Row | Molecule | binding to ERΔK-GFP (words) [1] | binding to ERΔK-GFP (words) ([1]; listed as EPF2) | binding to TMM (words) [2] | binding to TMM (words) ([2]; listed as EPF2) | binding to control GFP [3] | time after which MPK3/MPK6 phosphorylation declined [4] [h] | time to phosphorylation of MPK3 and MPK6 [4] [min] | IC50 [5] [nM] | replacement of MEPF2 for ER-binding ([5]; 1 μM bioactive MEPF2-MYC-HIS, increasing Stomagen 0-23.4 μM, IP and immunoblot) | bioactivity, HPLC peaks of independent batch used for QCM [6] | association with TMM by Co-IP [7] | IC50 [8] [nM]
1 | TGSSLPDCSYACGACSPCKRVMISFECSVAESCSVIYRCTCRGRYYHVPSRA (disulfide 8-39, 12-18, 15-41, 27-33) [MEPF2] | saturable binding to the ER ectodomain fused to GFP (ERΔK-GFP) with similar dissociation constants at a nanomolar range | bind to ER and TMM with a similar affinity | bound to TMM with high affinity | bind to ER and TMM with a similar affinity | No significant binding | 2 | 10 |  |  |  |  | 
2 | IGSTAPTCTYNECRGCRYKCRAEQVPVEGNDPINSAYHYRCVCHR (disulfide 8-41, 13-20, 16-43) [Stomagen] | saturable binding to the ER ectodomain fused to GFP (ERΔK-GFP) with similar dissociation constants at a nanomolar range; also recorded: bind to ER and TMM with a similar affinity |  | bound to TMM with high affinity; also recorded: bind to ER and TMM with a similar affinity |  | No significant binding |  |  | 454 | replaced MEPF2 for ER-binding | bioactive | associates with all ER-family RKs and TMM | 
3 | IGSTAPTCTYNECRGCRYKCRAEQVPVEGNDPINSAYHYRCVCHR [Stomagen/EPF-LIKE9 peptide (bioactive Stomagen)] |  |  |  |  |  |  |  |  |  |  |  | 454
